In ChEMBL document CHEMBL2434944, “Novel acetamidothiazole derivatives: synthesis and in vitro anticancer evaluation” (Eur J Med Chem, 2013):

Experiments:
A498 = test: Growth inhibition of human A498 cells assessed as cell growth at 10^-5 M after 48 hrs by sulforhodamine B assay relative to control; assay type: functional; details: A498, 48 h, read-out: Activity
Outline: (§1)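 NCI-60 single-dose screen at 10^-5 M. Cells grown in RPMI 1640 with 5% FBS and 2 mM L-glutamine, plated at 5,000–40,000 cells/well according to doubling time, and preincubated 24 h at 37°C, 5% CO2. Compound dissolved in DMSO and added. Exposure 48 h. Adherent cells fixed with cold TCA (10% final), suspension cells with 16% final TCA. Read-out is 0.4% SRB staining, dye solubilised in 10 mM Tris, absorbance at 515 nm. Percent growth is calculated against the time-zero plate and untreated control.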

786-0 = test: Growth inhibition of human 786-0 cells assessed as cell growth at 10^-5 M after 48 hrs by sulforhodamine B assay relative to control; assay type: functional; details: 786-0, 48 h, read-out: Activity; outline: as §1
IGROV-1 = test: Growth inhibition of human IGROV1 cells assessed as cell growth at 10^-5 M after 48 hrs by sulforhodamine B assay relative to control; assay type: functional; details: IGROV-1, 48 h, read-out: Activity; outline: as §1
UACC-62 = test: Growth inhibition of human UACC62 cells assessed as cell growth at 10^-5 M after 48 hrs by sulforhodamine B assay relative to control; assay type: functional; details: UACC-62, 48 h, read-out: Activity
Outline: (§2)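 NCI-60 single-dose screen, 10^-5 M final. Cells grown in RPMI 1640 with 5% FBS and 2 mM L-glutamine, seeded at 5,000–40,000 cells/well by doubling time. Preincubated 24 h at 37°C, 5% CO2. Compound in DMSO, diluted in medium with gentamicin, then 48 h exposure. Fixed with cold TCA, SRB stained, A515 read. Percent growth vs untreated control, time-zero plate corrected.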

SK-MEL-5 = test: Growth inhibition of human SK-MEL-5 cells assessed as cell growth at 10^-5 M after 48 hrs by sulforhodamine B assay relative to control; assay type: functional; details: SK-MEL-5, 48 h, read-out: Activity; outline: as §1
SK-MEL-28 = test: Growth inhibition of human SK-MEL-28 cells assessed as cell growth at 10^-5 M after 48 hrs by sulforhodamine B assay relative to control; assay type: functional; details: SK-MEL-28, 48 h, read-out: Activity; outline: as §1
SK-MEL-2 = test: Growth inhibition of human SK-MEL-2 cells assessed as cell growth at 10^-5 M after 48 hrs by sulforhodamine B assay relative to control; assay type: functional; details: SK-MEL-2, 48 h, read-out: Activity; outline: as §1
LOX IMVI = test: Growth inhibition of human LOXIMVI cells assessed as cell growth at 10^-5 M after 48 hrs by sulforhodamine B assay relative to control; assay type: functional; details: read-out: Activity; outline: as §1
U-251 = test: Growth inhibition of human U251 cells assessed as cell growth at 10^-5 M after 48 hrs by sulforhodamine B assay relative to control; assay type: functional; details: U-251, 48 h, read-out: Activity; outline: as §2
SNB-19 = test: Growth inhibition of human SNB19 cells assessed as cell growth at 10^-5 M after 48 hrs by sulforhodamine B assay relative to control; assay type: functional; details: SNB-19, 48 h, read-out: Activity; outline: as §1
SF-539 = test: Growth inhibition of human SF539 cells assessed as cell growth at 10^-5 M after 48 hrs by sulforhodamine B assay relative to control; assay type: functional; details: SF-539, 48 h, read-out: Activity; outline: as §1
HCT-15 = test: Growth inhibition of human HCT15 cells assessed as cell growth at 10^-5 M after 48 hrs by sulforhodamine B assay relative to control; assay type: functional; details: HCT-15, 48 h, read-out: Activity; outline: as §1
HCT-116 = test: Growth inhibition of human HCT116 cells assessed as cell growth at 10^-5 M after 48 hrs by sulforhodamine B assay relative to control; assay type: functional; details: HCT-116, 48 h, read-out: Activity; outline: as §1
COLO 205 = test: Growth inhibition of human COLO205 cells assessed as cell growth at 10^-5 M after 48 hrs by sulforhodamine B assay relative to control; assay type: functional; details: COLO 205, 48 h, read-out: Activity; outline: as §1
NCI-H522 = test: Growth inhibition of human NCI-H522 cells assessed as cell growth at 10^-5 M after 48 hrs by sulforhodamine B assay relative to control; assay type: functional; details: NCI-H522, 48 h, read-out: Activity; outline: as §1
NCI-H460 = test: Growth inhibition of human NCI-H460 cells assessed as cell growth at 10^-5 M after 48 hrs by sulforhodamine B assay relative to control; assay type: functional; details: NCI-H460, 48 h, read-out: Activity; outline: as §1
A549 = test: Growth inhibition of human A549 cells assessed as cell growth at 10^-5 M after 48 hrs by sulforhodamine B assay relative to control; assay type: functional; details: A549, 48 h, read-out: Activity; outline: as §1
SR = test: Growth inhibition of human SR cells assessed as cell growth at 10^-5 M after 48 hrs by sulforhodamine B assay relative to control; assay type: functional; details: read-out: Activity; outline: as §2
RPMI-8226 = test: Growth inhibition of human RPMI8226 cells assessed as cell growth at 10^-5 M after 48 hrs by sulforhodamine B assay relative to control; assay type: functional; details: RPMI-8226, 48 h, read-out: Activity; outline: as §1
CCRF-CEM = test: Growth inhibition of human CCRF-CEM cells assessed as cell growth at 10^-5 M after 48 hrs by sulforhodamine B assay relative to control; assay type: functional; details: read-out: Activity; outline: as §1
HL-60(TB) = test: Growth inhibition of human HL-60(TB) cells assessed as cell growth at 10^-5 M after 48 hrs by sulforhodamine B assay relative to control; assay type: functional; details: HL-60, 48 h, read-out: Activity
Outline: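 NCI-60 one-dose screen at 10^-5 M. Cells were grown in RPMI 1640 with 5% FBS and 2 mM L-glutamine and plated at 5,000–40,000 cells/well. They were preincubated 24 h at 37°C under 5% CO2, then exposed for 48 h. Suspension cells were fixed with 80% TCA (16% final) and stained with 0.4% SRB, read at 515 nm. Percent growth is versus untreated control, corrected for time-zero.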

[1] = target: Epidermal growth factor receptor (Homo sapiens, UniProt P00533); test: Inhibition of human EGFR
BT-549 = test: Growth inhibition of human BT549 cells assessed as cell growth at 10^-5 M after 48 hrs by sulforhodamine B assay relative to control; assay type: functional; details: BT-549, 48 h, read-out: Activity; outline: as §1
[2] = Growth inhibition of human Hs 578T cells assessed as cell growth at 10^-5 M after 48 hrs by sulforhodamine B assay relative to control; assay type: functional; details: read-out: Activity; outline: as §1
MDA-MB-231 = test: Growth inhibition of human MDA-MB-231 cells assessed as cell growth at 10^-5 M after 48 hrs by sulforhodamine B assay relative to control; assay type: functional; details: MDA-MB-231, 48 h, read-out: Activity; outline: as §1
RXF 393 = test: Growth inhibition of human RXF393 cells assessed as cell growth at 10^-5 M after 48 hrs by sulforhodamine B assay relative to control; assay type: functional; details: RXF 393, 48 h, read-out: Activity; outline: as §1

Epidermal growth factor receptor, sequence (P00533 whole entry): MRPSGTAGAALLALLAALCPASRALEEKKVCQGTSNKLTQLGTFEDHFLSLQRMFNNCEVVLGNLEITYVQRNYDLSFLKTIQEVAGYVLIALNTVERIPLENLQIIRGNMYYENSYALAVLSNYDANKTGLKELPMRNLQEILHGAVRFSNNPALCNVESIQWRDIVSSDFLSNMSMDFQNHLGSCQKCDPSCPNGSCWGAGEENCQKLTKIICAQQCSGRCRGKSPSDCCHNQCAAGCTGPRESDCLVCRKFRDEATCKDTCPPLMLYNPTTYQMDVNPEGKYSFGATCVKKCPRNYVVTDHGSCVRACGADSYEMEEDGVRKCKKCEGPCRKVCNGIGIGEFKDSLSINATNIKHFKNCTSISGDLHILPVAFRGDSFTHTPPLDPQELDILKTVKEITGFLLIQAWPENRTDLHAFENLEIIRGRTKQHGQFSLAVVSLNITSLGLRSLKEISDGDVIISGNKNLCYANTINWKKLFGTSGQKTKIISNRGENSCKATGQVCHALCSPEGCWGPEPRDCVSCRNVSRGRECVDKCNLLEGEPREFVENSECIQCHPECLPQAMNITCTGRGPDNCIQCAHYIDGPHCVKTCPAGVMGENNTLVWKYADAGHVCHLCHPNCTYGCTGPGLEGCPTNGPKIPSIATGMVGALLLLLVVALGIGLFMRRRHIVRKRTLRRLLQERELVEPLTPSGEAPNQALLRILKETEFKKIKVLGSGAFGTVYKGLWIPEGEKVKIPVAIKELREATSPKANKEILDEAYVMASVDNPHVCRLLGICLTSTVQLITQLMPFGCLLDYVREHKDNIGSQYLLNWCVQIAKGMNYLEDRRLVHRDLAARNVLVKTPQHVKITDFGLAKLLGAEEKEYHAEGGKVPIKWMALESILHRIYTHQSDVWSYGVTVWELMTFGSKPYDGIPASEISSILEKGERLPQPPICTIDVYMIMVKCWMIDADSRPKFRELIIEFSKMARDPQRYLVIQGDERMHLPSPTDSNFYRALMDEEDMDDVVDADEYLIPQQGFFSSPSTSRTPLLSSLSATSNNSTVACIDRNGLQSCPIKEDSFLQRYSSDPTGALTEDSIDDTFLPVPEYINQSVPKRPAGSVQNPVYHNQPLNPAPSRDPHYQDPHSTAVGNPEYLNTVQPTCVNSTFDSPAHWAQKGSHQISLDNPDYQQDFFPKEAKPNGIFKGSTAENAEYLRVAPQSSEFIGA

Compound	growth at 10 µM (A498) [%]	growth at 10 µM (786-0) [%]	growth at 10 µM (IGROV-1) [%]	growth at 10 µM (UACC-62) [%]	growth at 10 µM (SK-MEL-5) [%]	growth at 10 µM (SK-MEL-28) [%]	growth at 10 µM (SK-MEL-2) [%]	growth at 10 µM (LOX IMVI) [%]	growth at 10 µM (U-251) [%]	growth at 10 µM (SNB-19) [%]	growth at 10 µM (SF-539) [%]	growth at 10 µM (HCT-15) [%]	growth at 10 µM (HCT-116) [%]	growth at 10 µM (COLO 205) [%]	growth at 10 µM (NCI-H522) [%]	growth at 10 µM (NCI-H460) [%]	growth at 10 µM (A549) [%]	growth at 10 µM (SR) [%]	growth at 10 µM (RPMI-8226) [%]	growth at 10 µM (CCRF-CEM) [%]	also measured
Cc1ccc(-c2csc(=N)n2CC(=O)N2CCOCC2)cc1	95.1	97.9	112	98.1	98.2	108	111	92.8	91.8	106	100	98.1	101	113	93	108	94.1	96.2	92.8	101	growth at 10 µM (HL-60(TB)): 93.2%; Ki [1]: 22.9 µM; growth at 10 µM (BT-549): 99.3%; growth at 10 µM [2]: 118%; growth at 10 µM (MDA-MB-231): 98.4%; growth at 10 µM (RXF 393): 94.5%
N=c1scc(-c2ccccc2)n1CC(=O)N1CCN(c2ccccc2)CC1	87.2	104	98.9	93.5	94.8	98.8	104	90.7	91.2	98.6	97.2	97	107	102	85.1	96.4	90.3	89.9	92.1	95.8	growth at 10 µM (HL-60(TB)): 99%; Ki [1]: 4.68 µM; growth at 10 µM (BT-549): 95.5%; growth at 10 µM [2]: 96.5%; growth at 10 µM (MDA-MB-231): 95%; growth at 10 µM (RXF 393): 107%
CC(=O)N1CCN(C(=O)Cn2c(-c3ccc(Cl)cc3)csc2=N)CC1	67.7	94.4	100	81.9	86.4	90.8	95.7	93.8	85.9	84.2	90.2	86.5	93	97	62.1	101	75.9	74.7	73.3	92.3	growth at 10 µM (HL-60(TB)): 98%; Ki [1]: 8.58 µM; growth at 10 µM (BT-549): 89.9%; growth at 10 µM [2]: 104%; growth at 10 µM (MDA-MB-231): 111%; growth at 10 µM (RXF 393): 100%
Cc1ccc(-c2csc(=N)n2CC(=O)N2CCN(c3ccccc3)CC2)cc1	92.6	101	93.2	85.9	88.2	100	117	96.8	95.3	96.6	100	104	103	109	95.5	105	97.7	98.8	92.4	103	growth at 10 µM (HL-60(TB)): 127%; Ki [1]: 2.97 µM; growth at 10 µM (BT-549): 92.6%; growth at 10 µM [2]: 88.2%; growth at 10 µM (MDA-MB-231): 78.8%; growth at 10 µM (RXF 393): 97.3%
N=c1scc(-c2ccccc2)n1CC(=O)N1CCOCC1	117	102	86.7	92.5	95.5	112	106	92	95.1	98.3	98.8	99.2	98.6	107	94.2	105	102	86.7	95.4	98.6	growth at 10 µM (HL-60(TB)): 118%; Ki [1]: 55.3 µM; growth at 10 µM (BT-549): 103%; growth at 10 µM [2]: 101%; growth at 10 µM (MDA-MB-231): 95.1%; growth at 10 µM (RXF 393): 98.7%
